Test results as given in ChEMBL document CHEMBL1153277 (Bioorg Med Chem Lett, 2009).

Assays:
[1] = biological target: Neuronal acetylcholine receptor subunit alpha-7 (Homo sapiens, UniProt P36544); test: Agonist activity at human recombinant alpha7 nAChR expressed in rat GH3 cells by calcium influx assay; format: functional, cell-based
How it was run: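 GH3 cells recombinantly expressing human α7 nAChR; agonist activity. Each compound run in duplicate. EC50 taken from individual 8-point concentration-response curves and expressed as pEC50, with Emax given in %.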

Homo sapiens [2] = organism: Homo sapiens; test: Selectivity for human 5HT3 receptor over human alpha7 nAChR
[3] = biological target: Acetylcholine receptor; alpha1/beta1/delta/gamma (Homo sapiens, UniProt P02708+P07510+P11230+Q07001); test: Antagonist activity at human alpha-1-beta-1-gamma-delta nAChR expressed in human TE671 cells by calcium influx assay; format: functional, cell-based, TE-671
Homo sapiens [4] = organism: Homo sapiens; test: Selectivity for human alpha-1-beta-1-gamma-delta nAChR over human alpha7 nAChR
[5] = biological target: Neuronal acetylcholine receptor; alpha4/beta2 (Homo sapiens, UniProt P17787+P43681); test: Antagonist activity at human alpha4beta2 nAChR expressed in HEK293 cells by calcium influx assay; format: functional, cell-based
[6] = biological target: T1, 5-hydroxytryptamine receptor 3A (Homo sapiens, UniProt P46098); test: Antagonist activity at human 5HT3 receptor by calcium influx assay; format: functional
T1 sequence (P46098 whole entry): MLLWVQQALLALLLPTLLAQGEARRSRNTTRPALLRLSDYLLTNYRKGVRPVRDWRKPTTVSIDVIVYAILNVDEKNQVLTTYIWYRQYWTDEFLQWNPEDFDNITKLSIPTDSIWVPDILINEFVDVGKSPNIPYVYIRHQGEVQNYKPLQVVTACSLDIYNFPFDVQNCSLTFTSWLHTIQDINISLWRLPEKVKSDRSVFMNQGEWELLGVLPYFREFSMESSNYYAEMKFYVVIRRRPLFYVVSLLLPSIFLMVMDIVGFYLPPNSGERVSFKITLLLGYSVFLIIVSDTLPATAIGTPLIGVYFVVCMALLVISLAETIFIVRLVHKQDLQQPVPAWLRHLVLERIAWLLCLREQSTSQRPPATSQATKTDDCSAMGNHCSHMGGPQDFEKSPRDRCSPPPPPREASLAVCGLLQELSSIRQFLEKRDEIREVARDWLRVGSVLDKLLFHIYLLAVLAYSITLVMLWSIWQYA

[7] = biological target: Neuronal acetylcholine receptor; alpha3/beta4 (Homo sapiens, UniProt P30926+P32297); test: Antagonist activity at human alpha3beta4 nAChR expressed in HEK293 cells by calcium influx assay; format: functional, cell-based
Homo sapiens [8] = organism: Homo sapiens; test: Selectivity for human alpha4beta2 nAChR over human alpha7 nAChR
Homo sapiens [9] = organism: Homo sapiens; test: Selectivity for human alpha3beta4 nAChR over human alpha7 nAChR
Mus musculus [10] = test: Plasma concentration in DBA/2 mouse at 30 umol/kg, po after 1 hr; format: ADME, organism-based; details: in vivo
How it was run: (§1)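 Mice (n = 6) dosed 30 µmol/kg po. Brain and plasma levels measured at 1 h and 4 h after dosing, reported as pmol/g.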

Brain [11] = test: Drug level in DBA/2 mouse brain at 30 umol/kg, po after 4 hrs; format: ADME, organism-based; details: in vivo; how it was run: as §1
[12] = Metabolic stability in human liver microsomes assessed as hepatic extraction ratio; format: ADME, Microsome; details: read-out: Activity
How it was run: (§2)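 Compound incubated with mouse or human liver microsomes. In vitro hepatic extraction ratio reported as % compound depleted at the end of the experiment; half-life also given.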

Brain [13] = test: Drug level in DBA/2 mouse brain at 30 umol/kg, po after 1 hr; format: ADME, organism-based; details: in vivo; how it was run: as §1
[14] = Octanol-water partition coefficient, log P of the compound; format: physicochemical
Mus musculus [15] = test: Plasma concentration in DBA/2 mouse at 30 umol/kg, po after 4 hrs; format: ADME, organism-based; details: in vivo; how it was run: as §1
[16] = Metabolic stability in mouse liver microsomes assessed as hepatic extraction ratio; format: ADME, Microsome; details: read-out: Activity; how it was run: as §2

Chain of Neuronal acetylcholine receptor; alpha3/beta4 (P30926 whole entry): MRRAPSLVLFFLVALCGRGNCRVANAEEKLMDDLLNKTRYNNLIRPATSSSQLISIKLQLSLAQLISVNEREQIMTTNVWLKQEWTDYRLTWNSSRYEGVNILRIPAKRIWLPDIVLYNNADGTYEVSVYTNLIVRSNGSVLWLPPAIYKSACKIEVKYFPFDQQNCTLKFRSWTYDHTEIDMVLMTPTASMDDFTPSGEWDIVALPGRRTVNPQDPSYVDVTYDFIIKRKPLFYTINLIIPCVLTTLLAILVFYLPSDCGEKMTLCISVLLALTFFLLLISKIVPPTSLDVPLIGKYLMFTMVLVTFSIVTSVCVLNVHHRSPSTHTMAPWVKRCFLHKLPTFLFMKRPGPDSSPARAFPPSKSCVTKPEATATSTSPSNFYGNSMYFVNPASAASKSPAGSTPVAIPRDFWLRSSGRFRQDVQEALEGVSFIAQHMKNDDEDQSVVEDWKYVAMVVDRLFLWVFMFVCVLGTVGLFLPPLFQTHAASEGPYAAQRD
Chain of Neuronal acetylcholine receptor; alpha3/beta4 (P32297 whole entry): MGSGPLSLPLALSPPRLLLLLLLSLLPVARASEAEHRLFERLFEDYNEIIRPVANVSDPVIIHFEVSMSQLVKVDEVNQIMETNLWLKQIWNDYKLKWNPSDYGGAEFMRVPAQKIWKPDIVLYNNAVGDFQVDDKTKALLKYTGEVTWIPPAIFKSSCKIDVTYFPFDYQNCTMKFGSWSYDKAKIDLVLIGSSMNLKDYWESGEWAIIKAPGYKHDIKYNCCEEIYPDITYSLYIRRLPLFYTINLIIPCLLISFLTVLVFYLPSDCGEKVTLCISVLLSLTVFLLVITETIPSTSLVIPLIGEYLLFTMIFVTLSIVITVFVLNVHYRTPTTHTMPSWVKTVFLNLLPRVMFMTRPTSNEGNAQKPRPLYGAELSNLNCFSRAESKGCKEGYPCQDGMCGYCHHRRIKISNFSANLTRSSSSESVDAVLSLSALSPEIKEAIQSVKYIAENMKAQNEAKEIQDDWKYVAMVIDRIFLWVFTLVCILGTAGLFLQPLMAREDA
Chain of Neuronal acetylcholine receptor; alpha4/beta2 (P17787 whole entry): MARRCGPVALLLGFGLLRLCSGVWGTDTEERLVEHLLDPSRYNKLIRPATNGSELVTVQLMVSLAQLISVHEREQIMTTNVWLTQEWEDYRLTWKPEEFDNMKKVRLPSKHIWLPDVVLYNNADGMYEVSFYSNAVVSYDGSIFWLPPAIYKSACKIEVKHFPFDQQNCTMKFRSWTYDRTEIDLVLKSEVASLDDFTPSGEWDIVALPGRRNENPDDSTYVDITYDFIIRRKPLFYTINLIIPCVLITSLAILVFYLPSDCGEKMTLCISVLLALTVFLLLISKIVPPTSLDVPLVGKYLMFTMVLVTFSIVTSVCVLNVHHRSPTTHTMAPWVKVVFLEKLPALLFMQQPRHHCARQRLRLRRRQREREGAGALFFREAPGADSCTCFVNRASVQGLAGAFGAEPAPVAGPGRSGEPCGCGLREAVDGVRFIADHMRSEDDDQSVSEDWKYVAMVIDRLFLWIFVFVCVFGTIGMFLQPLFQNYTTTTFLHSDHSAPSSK
Chain of Neuronal acetylcholine receptor; alpha4/beta2 (P43681 whole entry): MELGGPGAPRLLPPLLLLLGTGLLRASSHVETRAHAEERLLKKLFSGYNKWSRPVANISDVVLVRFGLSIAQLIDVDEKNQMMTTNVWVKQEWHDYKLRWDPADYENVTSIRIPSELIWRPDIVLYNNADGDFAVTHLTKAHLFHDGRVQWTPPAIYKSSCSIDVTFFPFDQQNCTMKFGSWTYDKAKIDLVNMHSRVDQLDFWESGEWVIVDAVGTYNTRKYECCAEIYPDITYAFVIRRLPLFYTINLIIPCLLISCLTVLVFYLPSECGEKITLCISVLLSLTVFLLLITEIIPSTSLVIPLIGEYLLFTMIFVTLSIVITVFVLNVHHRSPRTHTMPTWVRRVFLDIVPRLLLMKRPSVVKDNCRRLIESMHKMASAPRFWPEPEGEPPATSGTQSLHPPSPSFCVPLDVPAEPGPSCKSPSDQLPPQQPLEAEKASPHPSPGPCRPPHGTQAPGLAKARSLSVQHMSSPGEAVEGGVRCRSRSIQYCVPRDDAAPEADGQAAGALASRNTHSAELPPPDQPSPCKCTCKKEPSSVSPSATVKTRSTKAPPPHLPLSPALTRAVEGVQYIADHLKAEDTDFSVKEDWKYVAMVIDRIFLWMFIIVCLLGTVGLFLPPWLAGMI
Chain of Acetylcholine receptor; alpha1/beta1/delta/gamma (P02708 whole entry): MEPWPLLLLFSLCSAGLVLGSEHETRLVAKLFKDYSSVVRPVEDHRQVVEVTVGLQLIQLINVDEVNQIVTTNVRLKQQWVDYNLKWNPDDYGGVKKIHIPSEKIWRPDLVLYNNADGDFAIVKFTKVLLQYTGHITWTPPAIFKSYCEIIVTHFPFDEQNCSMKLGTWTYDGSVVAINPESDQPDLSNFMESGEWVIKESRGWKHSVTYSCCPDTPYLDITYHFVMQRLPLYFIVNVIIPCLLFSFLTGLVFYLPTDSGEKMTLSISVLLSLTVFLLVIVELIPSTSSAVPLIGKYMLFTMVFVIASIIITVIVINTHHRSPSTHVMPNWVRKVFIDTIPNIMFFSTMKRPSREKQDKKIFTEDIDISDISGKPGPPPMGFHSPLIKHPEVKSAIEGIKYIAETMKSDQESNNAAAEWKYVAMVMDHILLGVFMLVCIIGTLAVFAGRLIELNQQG
Chain of Acetylcholine receptor; alpha1/beta1/delta/gamma (P07510 whole entry): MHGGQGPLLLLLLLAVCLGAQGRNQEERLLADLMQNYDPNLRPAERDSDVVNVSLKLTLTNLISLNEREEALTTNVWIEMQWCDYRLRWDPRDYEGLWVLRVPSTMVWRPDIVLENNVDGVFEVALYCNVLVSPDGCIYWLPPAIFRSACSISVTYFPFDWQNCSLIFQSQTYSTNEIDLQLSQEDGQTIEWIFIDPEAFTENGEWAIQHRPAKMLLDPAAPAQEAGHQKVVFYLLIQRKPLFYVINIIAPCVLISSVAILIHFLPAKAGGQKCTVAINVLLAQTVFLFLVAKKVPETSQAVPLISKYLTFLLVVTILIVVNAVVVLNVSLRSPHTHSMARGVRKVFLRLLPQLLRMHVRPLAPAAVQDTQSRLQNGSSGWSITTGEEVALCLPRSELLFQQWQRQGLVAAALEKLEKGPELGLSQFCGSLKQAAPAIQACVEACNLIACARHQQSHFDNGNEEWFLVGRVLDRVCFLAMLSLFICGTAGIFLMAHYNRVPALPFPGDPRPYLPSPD
Chain of Acetylcholine receptor; alpha1/beta1/delta/gamma (P11230 whole entry): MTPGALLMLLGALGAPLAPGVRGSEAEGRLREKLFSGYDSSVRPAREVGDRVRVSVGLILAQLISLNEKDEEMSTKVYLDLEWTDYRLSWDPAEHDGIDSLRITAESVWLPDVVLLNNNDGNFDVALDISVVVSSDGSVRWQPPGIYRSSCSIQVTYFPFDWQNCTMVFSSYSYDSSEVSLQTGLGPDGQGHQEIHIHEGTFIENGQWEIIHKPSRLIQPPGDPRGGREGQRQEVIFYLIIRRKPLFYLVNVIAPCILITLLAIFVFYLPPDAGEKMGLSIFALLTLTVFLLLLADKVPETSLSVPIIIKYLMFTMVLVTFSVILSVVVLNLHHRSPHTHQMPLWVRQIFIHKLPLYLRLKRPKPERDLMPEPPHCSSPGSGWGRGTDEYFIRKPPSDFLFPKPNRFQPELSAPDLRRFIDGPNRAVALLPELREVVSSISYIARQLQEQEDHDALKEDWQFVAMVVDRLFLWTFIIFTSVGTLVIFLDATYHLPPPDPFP
Chain of Acetylcholine receptor; alpha1/beta1/delta/gamma (Q07001 whole entry): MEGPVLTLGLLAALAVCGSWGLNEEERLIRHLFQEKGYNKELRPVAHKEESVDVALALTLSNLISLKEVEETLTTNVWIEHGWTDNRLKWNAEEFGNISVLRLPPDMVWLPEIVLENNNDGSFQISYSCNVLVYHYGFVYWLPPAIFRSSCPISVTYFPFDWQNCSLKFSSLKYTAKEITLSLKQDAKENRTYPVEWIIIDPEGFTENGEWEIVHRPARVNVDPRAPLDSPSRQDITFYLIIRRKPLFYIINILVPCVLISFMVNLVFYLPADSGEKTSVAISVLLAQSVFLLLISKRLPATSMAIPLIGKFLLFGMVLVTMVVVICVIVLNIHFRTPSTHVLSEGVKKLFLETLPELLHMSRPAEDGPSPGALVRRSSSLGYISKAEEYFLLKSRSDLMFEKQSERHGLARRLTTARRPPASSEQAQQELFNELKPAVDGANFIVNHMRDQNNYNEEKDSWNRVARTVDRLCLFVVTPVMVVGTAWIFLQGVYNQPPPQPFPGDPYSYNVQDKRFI
Chain of Neuronal acetylcholine receptor subunit alpha-7 (P36544 whole entry): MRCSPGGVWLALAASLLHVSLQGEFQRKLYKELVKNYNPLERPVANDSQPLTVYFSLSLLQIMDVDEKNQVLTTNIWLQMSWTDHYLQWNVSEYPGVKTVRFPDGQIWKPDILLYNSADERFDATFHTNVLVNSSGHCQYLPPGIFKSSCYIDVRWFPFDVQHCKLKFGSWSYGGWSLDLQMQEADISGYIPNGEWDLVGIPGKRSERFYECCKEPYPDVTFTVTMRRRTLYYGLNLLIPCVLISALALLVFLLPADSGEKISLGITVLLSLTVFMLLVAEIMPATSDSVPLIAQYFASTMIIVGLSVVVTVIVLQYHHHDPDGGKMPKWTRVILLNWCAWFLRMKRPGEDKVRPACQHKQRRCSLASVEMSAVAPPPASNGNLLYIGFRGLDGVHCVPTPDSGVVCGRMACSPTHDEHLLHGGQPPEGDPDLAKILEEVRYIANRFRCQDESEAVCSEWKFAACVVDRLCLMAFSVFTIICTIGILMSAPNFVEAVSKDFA

Compound	EC50 [1] [µM]	Emax [1] [%]	also measured
CN1C(=O)[C@@H](CN2CCCCCC2)C[C@H]1c1ccccc1Cl (relative stereo)	2	82	
CN1C(=O)[C@@H](CN2CCCCC2)C[C@H]1c1ccc(C2CCCC2)cc1 (relative stereo)	0.316	28	
COc1cccc([C@@H]2C[C@H](CN3CCCCC3)C(=O)N2C)c1 (relative stereo)	1.26	128	
CN1C(=O)[C@@H](CN2CCCCC2)C[C@H]1c1ccccc1Cl	0.794	89	
CN1C(=O)[C@@H](CN2CCCCC2)C[C@H]1C#Cc1ccc2c(c1)CCO2 (relative stereo)	0.00794	80	Ratio (Homo sapiens [2]): 5390; IC50 [3]: 6.31 µM; Ratio (Homo sapiens [4]): 773; IC50 [5]: 10 µM; IC50 [6]: 50.1 µM; IC50 [7]: 1 µM; Ratio (Homo sapiens [8]): 1260; Ratio (Homo sapiens [9]): 154
COc1cccc([C@@H]2C[C@H](CN3CCCC3)C(=O)N2C)c1 (relative stereo)	7.94	80	
CN1C(=O)[C@@H](CN2CCCCC2)C[C@H]1c1ccc(Cl)cc1 (relative stereo)	1	110	
CN1C(=O)[C@@H](CN2CCCCC2)C[C@H]1c1nc(-c2ccccc2Cl)cn1C (relative stereo)	0.631	47	
CN1C(=O)[C@@H](CN2CCCCC2)C[C@H]1c1ccc(C2CCCCC2)cc1 (relative stereo)	0.316	60	
CN1C(=O)[C@@H](CN2CCCCC2)C[C@H]1C#Cc1ccc2c(ccn2C)c1 (relative stereo)	0.00794	100	Ratio (Homo sapiens [2]): 3220; IC50 [3]: 3.98 µM; Ratio (Homo sapiens [4]): 431; IC50 [5]: 2 µM; IC50 [6]: 25.1 µM; IC50 [7]: 1 µM; Ratio (Homo sapiens [8]): 232; Ratio (Homo sapiens [9]): 111
CN1C(=O)[C@@H](CN2CCCCC2)C[C@H]1c1cnc(-c2ccccc2Cl)s1 (relative stereo)	0.0251	89	Ratio (Homo sapiens [9]): 14
Cc1cc([C@@H]2C[C@H](CN3CCCCC3)C(=O)N2C)sc1-c1ccccc1Cl (relative stereo)	0.631	81	
CN1C(=O)[C@@H](CN2CCCCC2)C[C@H]1c1cccc(Cl)c1 (relative stereo)	1	102	
CN1C(=O)[C@@H](CN2CCCCC2)C[C@H]1C#Cc1ccc2occc2c1 (relative stereo)	0.00794	90	Cp (Mus musculus [10]): 1001 pmol/g; Ratio (Homo sapiens [2]): 17000; Drug uptake (Brain [11]): 3676 pmol/g; hepatic extraction ratio [12]: 0.68; IC50 [3]: 100 µM; Drug uptake (Brain [13]): 6533 pmol/g; Ratio (Homo sapiens [4]): 17000; IC50 [5]: 5.01 µM; logP [14]: 3.9; IC50 [6]: 100 µM; Cp (Mus musculus [15]): 544 pmol/g; hepatic extraction ratio [16]: 0.67; IC50 [7]: 0.794 µM; Ratio (Homo sapiens [8]): 660; Ratio (Homo sapiens [9]): 123
CN1C(=O)[C@@H](CN2CCCCC2)C[C@H]1c1nc(-c2ccccc2Cl)c[nH]1 (relative stereo)	1.26	61	
O=C1NC[C@@]2(CN3CCC2CC3)O1	0.398	104	
COc1ccccc1[C@@H]1C[C@H](CN2CCCCC2)C(=O)N1C (relative stereo)	1.26	107	
Clc1ccc([C@@H]2C[C@H]3CC[C@@H]2N3)cn1 [(+)-EPIBATIDINE]	0.0398	100	
COc1ccc([C@@H]2C[C@H](CN3CCCCC3)C(=O)N2C)cc1 (relative stereo)	1.26	124	
CN1C(=O)[C@@H](CN2CCCCC2)C[C@H]1C#Cc1ccccc1Cl	0.0251	89	Ratio (Homo sapiens [9]): 52
CN1C(=O)[C@@H](CN2CCCCC2)C[C@H]1c1ccc(-c2ccccc2F)cc1 (relative stereo)	0.316	47	
CN1C(=O)[C@@H](CN2CCCCC2)C[C@H]1c1ccc(-c2ccccc2)cc1	1.26	61	
CN1C(=O)[C@@H](CN2CCCCC2)C[C@H]1c1ccc(-c2ccccc2Cl)s1 (relative stereo)	0.0316	79	Ratio (Homo sapiens [9]): 26
Cc1ccc([C@@H]2C[C@H](CN3CCCCC3)C(=O)N2C)cc1 (relative stereo)	0.631	114	
CN1C(=O)[C@@H](CN2CCCCC2)C[C@H]1c1ccc(-c2ccccc2Cl)cc1 (relative stereo)	0.126	62	Ratio (Homo sapiens [9]): 3
CN1CCC[C@H]1c1cccnc1		100	
CN1C(=O)[C@@H](CN2CCCCC2)C[C@H]1c1ccc(Br)cc1 (relative stereo)	0.631	89	
COc1ccc(/C=C2\CCCN=C2c2cccnc2)c(OC)c1 [GTS-21]	2	71	
Cc1ccccc1C#C[C@@H]1C[C@H](CN2CCCCC2)C(=O)N1C (relative stereo)	0.0158	83	Ratio (Homo sapiens [9]): 104
